In publication PMC8504815 (Clinical and Translational Science, 2021):
Entries after “also recorded” stand apart in the source; their conditions may differ.

Tests used:
BTK = BTK (Homo sapiens, UniProt Q06187); assay: BTK occupancy in blood; assay type: in vivo
skin prick test wheal = assay: Skin prick test; assay type: in vivo, human; conditions: MAD
Procedure, shortened: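 MAD subjects with atopic diathesis had skin prick tests to known allergens from 7 undiluted allergens (pollens, house dust mite, cat and horse dander). Tests were done at day −1, day 1 predose/2/8 h, day 2 predose and day 12 predose/8/24/96 h. Wheal diameter was the mean of the longest and perpendicular diameters. The predose average (day −1 and day 1) was compared with the average of all 7 postdose tests.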

Food effect = assay type: in vivo, human; conditions: for MRT: mean (SD)
[1] = Blood pharmacokinetics, single ascending dose; assay type: in vivo, human
Procedure, shortened: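 Ten cohorts of 8 healthy adults aged 18–65 were randomized 3:1 to one fasted oral dose (0.5–600 mg) or placebo, double-blind. Blood was taken predose and at protocol timepoints up to day 8, and drug was measured by validated LC-MS/MS. Dose proportionality used regression of log Cmax and AUC on log dose, giving the slope with 90% CI.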

basophils [2] = assay: Basophil activation; assay type: in vivo, human; conditions: for trough inhibition of CD203c: day 12; for inhibition of CD203c+ basophils, peak: 8 h on day 1
Procedure, shortened: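 Heparinized whole blood was drawn at set timepoints from MAD subjects (healthy, asymptomatic atopic diathesis; oral q.d. or b.i.d.). It was stimulated ex vivo with anti-IgE for 25 minutes at 37°C/5% CO₂. CD63+ and CD203c+ basophils were counted as a percentage by flow cytometry and expressed as % inhibition versus baseline. Subjects with baseline CD63+ stimulation below 10% were excluded.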

[3] = statement in discussion, no value or reference printed; cited from earlier work
Safety and tolerability = assay type: in vivo, human; conditions: for dose-limiting toxicity: up to highest dose tested
[4] = Blood pharmacokinetics, multiple ascending dose; assay type: in vivo, human; conditions: for CLss/F: apparent total body clearance from blood at steady state; for CLss/F / AUC(0-t) / Cmax: mean (SD); for half-life: terminal half-life; for half-life / Tmax: median (minimum-maximum)
Procedure, shortened: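 Fasted healthy subjects with asymptomatic atopic diathesis were randomized 3:1 to oral drug or placebo, q.d. or b.i.d., through day 12. Blood was sampled predose and to 24 h on day 1 (b.i.d. to 12 h), then at trough and 2 h postdose. Urine was also collected. Assay was LC-MS/MS. Log Cmax/AUC was regressed on log dose (slope, 90% CI).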

basophils [5] = conditions: doses >=200 mg; not sustained beyond; cited from earlier work
[6] = human, whole blood, oral, 100 mg, MAD 100 mg b.i.d., Day 1
[7] = human, whole blood, oral, 100 mg, MAD 100 mg b.i.d., Day 12
[8] = human, whole blood, oral, 200 mg, MAD 200 mg b.i.d., Day 12
[9] = human, whole blood, oral, 600 mg, MAD 600 mg q.d., Day 1

Chain of BTK (Q06187 whole entry): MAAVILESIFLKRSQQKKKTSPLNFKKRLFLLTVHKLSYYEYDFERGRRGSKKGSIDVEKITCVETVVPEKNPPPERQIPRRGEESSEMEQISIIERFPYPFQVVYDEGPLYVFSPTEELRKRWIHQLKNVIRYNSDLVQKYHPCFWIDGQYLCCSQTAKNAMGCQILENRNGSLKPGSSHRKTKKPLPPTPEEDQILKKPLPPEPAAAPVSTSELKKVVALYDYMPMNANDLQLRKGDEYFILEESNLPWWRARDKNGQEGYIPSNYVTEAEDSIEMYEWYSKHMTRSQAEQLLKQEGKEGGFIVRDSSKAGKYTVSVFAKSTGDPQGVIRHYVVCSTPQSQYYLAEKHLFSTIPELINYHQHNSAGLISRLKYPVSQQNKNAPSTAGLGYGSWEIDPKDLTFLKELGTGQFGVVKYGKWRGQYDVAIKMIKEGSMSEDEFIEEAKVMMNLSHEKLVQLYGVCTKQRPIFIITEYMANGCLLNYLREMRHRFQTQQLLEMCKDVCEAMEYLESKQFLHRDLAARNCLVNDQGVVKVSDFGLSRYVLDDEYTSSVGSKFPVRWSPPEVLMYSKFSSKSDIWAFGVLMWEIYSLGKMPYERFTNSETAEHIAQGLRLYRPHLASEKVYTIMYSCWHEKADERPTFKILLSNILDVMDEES

C=CC(=O)N(C)CCOc1c(N)ncnc1-c1cc(F)cc(NC(=O)c2ccc(C3CC3)cc2F)c1C [Remibrutinib]
BTK occupancy in blood (BTK; MAD, doses >=50 mg, over the measured dosing period, complete = >95%): maintained complete BTK occupancy
BTK occupancy in blood (BTK; SAD, lowest dose of 0.5 mg): no BTK occupancy
lowest dose showing both complete BTK occupancy and almost complete basophil inhibition (BTK; single dose): 30 mg
skin prick test (SPT) inhibition (skin prick test wheal; day 12 predose, >=100 mg q.d.): Near complete
average decrease in wheal size (SPT) (skin prick test wheal; doses >=100 mg q.d., across all tests, subjects with atopic diathesis): ~ 3 mm
Delay of median Tmax, fed vs fasted (Food effect; 60 mg single dose, standardized high-fat breakfast): ~ 2 h
Cmax geometric mean ratio (fed vs fasted) (Food effect; 60 mg single dose, 90% CI 0.638-1.01): 0.801
AUClast geometric mean ratio (fed vs fasted) (Food effect; 60 mg single dose, 90% CI 1.14-1.47): 1.30
effect of food intake on exposure (Food effect; 60 mg, fed vs fasted): no clinically relevant effect
MRT (Food effect; human, whole blood, oral, 60 mg, 60 mg single dose, Fasted): 2.29 ± 0.72 h
MRT (Food effect; human, whole blood, oral, 60 mg, 60 mg single dose, Fed): 4.17 ± 1.2 h
Tmax (Food effect; human, whole blood, oral, 60 mg, Tmax, 60 mg single dose, Fed, median (min-max)): 2.78 h
dose proportionality of Cmax, AUCinf, AUClast over the full dose range ([1]; SAD cohorts): not demonstrated
half-life ([1]; human, whole blood, oral): 1 to 2 h
Tmax ([1]; human, whole blood, po): 0.5 to 1.25 h
trough level inhibition of CD63 (basophils [2]; MAD 10 mg q.d., last day of dosing): 80%
trough inhibition of CD203c (basophils [2]; MAD 100 mg b.i.d.): 63%
inhibition of CD203c+ basophils, peak (basophils [2]; MAD 200 mg b.i.d.): 81.8%
trough inhibition of CD203c (basophils [2]; MAD 200 mg b.i.d.): 67%
inhibition of CD203c+ basophils, peak (basophils [2]; MAD 400 mg q.d.): 84%
inhibition of blood basophil activation (CD63 expression) (basophils [2]; MAD daily dose >=50 mg, day 1-12 incl. day 12 predose): Near complete; also recorded: Full inhibition
basophil inhibition (CD63 expression) (basophils [2]; SAD 60 mg, after 24 h): ~90%
inhibition of CD203c basophil activation marker (basophils [2]; SAD 200 mg cohort, at 8 h): up to 79.4%
basophil inhibition (CD63 expression) (basophils [2]; SAD, doses >=100 mg): almost complete inhibition
solubility [3]: low solubility
hematomas (Safety and tolerability; 100 mg MAD cohort, after trauma / vessel puncture, resolved spontaneously): two hematomas
self-limiting epistaxis (Safety and tolerability; 600 mg MAD group, both had history of repeated epistaxis): Two subjects
headache (most common AE) (Safety and tolerability; FE cohort, 2/12): 16.7%
Subjects with at least 1 AE (Safety and tolerability; FE cohort, 7 of 12 subjects): 58.3%
incidence of AEs (Safety and tolerability; FE cohort, fasted condition): 16.7%
incidence of AEs (Safety and tolerability; FE cohort, fed condition): 50%
AE severity: Mild (Safety and tolerability; Food effect cohort, N = 12): 7 (58.3) n (%)
AE severity: Moderate (Safety and tolerability; Food effect cohort, N = 12): 1 (8.3) n (%)
Headache (Safety and tolerability; Food effect cohort, N = 12): 2 (16.7) n (%)
Nasopharyngitis (Safety and tolerability; Food effect cohort, N = 12): 1 (8.3) n (%)
Study drug-related AEs (Safety and tolerability; Food effect cohort, N = 12): 3 (25.0) n (%)
Subjects with at least 1 AE (Safety and tolerability; Food effect cohort, N = 12): 7 (58.3) n (%)
subjects with AEs suspected to be related to the study drug (Safety and tolerability; MAD cohorts, 5/48): 10.4%
incidence of AEs (subjects with at least 1 AE) (Safety and tolerability; MAD cohorts, 24 subjects on remibrutinib): 50.0%
AE severity: Mild (Safety and tolerability; MAD cohorts, all doses, N = 48): 22 (45.8) n (%)
AE severity: Moderate (Safety and tolerability; MAD cohorts, all doses, N = 48): 5 (10.4) n (%)
AE severity: Severe (Safety and tolerability; MAD cohorts, all doses, N = 48): 1 (2.1) n (%)
Headache (Safety and tolerability; MAD cohorts, all doses, N = 48): 5 (10.4) n (%)
Nasopharyngitis (Safety and tolerability; MAD cohorts, all doses, N = 48): 3 (6.3) n (%)
Study drug-related AEs (Safety and tolerability; MAD cohorts, all doses, N = 48): 5 (10.4) n (%)
Subjects with at least 1 AE (Safety and tolerability; MAD cohorts, all doses, N = 48): 24 (50.0) n (%)
Toothache (Safety and tolerability; MAD cohorts, all doses, N = 48): 1 (2.1) n (%)
AEs reported (Safety and tolerability; SAD 100 and 200 mg cohorts): No AEs
Subjects with at least 1 AE (Safety and tolerability; SAD cohorts, 17 subjects on remibrutinib): 28.3%
AE severity: Mild (Safety and tolerability; SAD cohorts, all doses, N = 60): 16 (26.7) n (%)
AE severity: Moderate (Safety and tolerability; SAD cohorts, all doses, N = 60): 1 (1.7) n (%)
Headache (Safety and tolerability; SAD cohorts, all doses, N = 60): 6 (10.0) n (%)
Nasopharyngitis (Safety and tolerability; SAD cohorts, all doses, N = 60): 4 (6.7) n (%)
Study drug-related AEs (Safety and tolerability; SAD cohorts, all doses, N = 60): 7 (11.7) n (%)
Subjects with at least 1 AE (Safety and tolerability; SAD cohorts, all doses, N = 60): 17 (28.3) n (%)
subjects with AEs suspected to be related to the study drug (Safety and tolerability; SAD cohorts, all on remibrutinib, of 80 subjects): 7 subjects
changes in hematology, biochemistry, urinalysis parameters (vital signs, ECG) (Safety and tolerability; all cohorts): No clinically significant changes
dose-limiting toxicity (Safety and tolerability; all doses): without any dose‐limiting toxicity
dose-limiting toxicity (Safety and tolerability; all doses, listed as remibrutinib): No dose‐limiting toxicity
tolerability (Safety and tolerability; all evaluated doses, up to 600 mg oral): well‐tolerated
SAEs or deaths (Safety and tolerability; any cohort, overall summary): No SAEs or deaths
risk of bleeding (Safety and tolerability; any dose, bruising log and coagulation testing): no increased risk of bleeding
CLss/F ([4]; MAD 100 mg b.i.d., Day 12): 255 (153) L/h
CLss/F ([4]; MAD 100 mg q.d., Day 12): 198 (88.7) L/h
CLss/F ([4]; MAD 200 mg b.i.d., Day 12): 267 (126) L/h
CLss/F ([4]; MAD 400 mg q.d., Day 12): 366 (150) L/h
CLss/F ([4]; MAD 600 mg q.d., Day 12): 521 (131) L/h
dose proportional increases of Cmax and AUC over the full dose range ([4]; MAD cohorts): not observed
time to steady-state ([4]; MAD cohorts): third day of dosing
direct renal excretion, contribution to total apparent blood clearance ([4]; across doses in all MAD cohorts, urine): ~ 1%
AUC(0-t) ([4]; human, whole blood, oral, 100 mg, AUC0–12 h, MAD 100 mg b.i.d., Day 12): 496 ng·h/mL
AUC(0-t) ([4]; human, whole blood, oral, 100 mg, AUC0–24 h, MAD 100 mg q.d., Day 12): 485 ng·h/mL
AUC(0-t) ([4]; human, whole blood, oral, 100 mg, AUClast, MAD 100 mg b.i.d., Day 12): 518 ng·h/mL
Cmax [4, 6]: 180 ng/mL
Cmax [4, 7]: 306 ng/mL
half-life ([4]; human, whole blood, oral, 100 mg, T1/2, MAD 100 mg b.i.d., Day 12): 2.84 h
Tmax [4, 6]: 1.5 h
Tmax [4, 7]: 0.775 h
AUC(0-t) ([4]; human, whole blood, oral, 200 mg, AUC0–12 h, MAD 200 mg b.i.d., Day 1): 464 ng·h/mL
AUC(0-t) ([4]; human, whole blood, oral, 200 mg, AUC0–12 h, MAD 200 mg b.i.d., Day 12): 890 ng·h/mL
AUC(0-t) ([4]; human, whole blood, oral, 200 mg, AUClast, MAD 200 mg b.i.d., Day 1): 464 ng·h/mL
Cmax ([4]; human, whole blood, oral, 200 mg, MAD 200 mg b.i.d., Day 1): 236 ng/mL
Cmax [4, 8]: 347 ng/mL
half-life ([4]; human, whole blood, oral, 200 mg, T1/2, MAD 200 mg b.i.d., Day 12): 12.4 h
Tmax [4, 8]: 0.992 h
AUC(0-t) ([4]; human, whole blood, oral, 400 mg, AUC0–24 h, MAD 400 mg q.d., Day 1): 977 ng·h/mL
AUC(0-t) ([4]; human, whole blood, oral, 600 mg, AUC0–24 h, MAD 600 mg q.d., Day 1): 1080 ng·h/mL
AUC(0-t) ([4]; human, whole blood, oral, 600 mg, AUC0–24 h, MAD 600 mg q.d., Day 12): 1230 ng·h/mL
Cmax [4, 9]: 550 ng/mL
Tmax [4, 9]: 0.75 h
MRT ([4]; human, whole blood, oral, mean residence time (MRT), multiple doses (q.d. and b.i.d.), overall statement): < 3 h
mean residence time (MRT) ([4]; multiple doses (q.d. and b.i.d.), overall statement): ~ 3 h
number of doses to steady state ([4]; overall statement in discussion): less than 5 doses
accumulation with multiple doses ([4]; q.d. and b.i.d. dosing): no pronounced accumulation; also recorded: no marked accumulation

C[C@H]1CN(C2COC2)CCN1c1ccc(Nc2cc(-c3ccnc(N4CCn5c(cc6c5CC(C)(C)C6)C4=O)c3CO)cn(C)c2=O)nc1 [fenebrutinib]
duration of more than 90% CD63 inhibition (basophils [5]): ≤ 8 h
